What was measured:
[1] = target: T1, Prostaglandin G/H synthase 2 (Homo sapiens) (UniProt P35354); assay: Inhibition of human recombinant COX2 at 10 uM using arachidonic acid as substrate preincubated for 5 mins followed by substrate addition and measured after 2 mins by ADPH probe-based fluorescence assay relative to control
T1 sequence (whole entry): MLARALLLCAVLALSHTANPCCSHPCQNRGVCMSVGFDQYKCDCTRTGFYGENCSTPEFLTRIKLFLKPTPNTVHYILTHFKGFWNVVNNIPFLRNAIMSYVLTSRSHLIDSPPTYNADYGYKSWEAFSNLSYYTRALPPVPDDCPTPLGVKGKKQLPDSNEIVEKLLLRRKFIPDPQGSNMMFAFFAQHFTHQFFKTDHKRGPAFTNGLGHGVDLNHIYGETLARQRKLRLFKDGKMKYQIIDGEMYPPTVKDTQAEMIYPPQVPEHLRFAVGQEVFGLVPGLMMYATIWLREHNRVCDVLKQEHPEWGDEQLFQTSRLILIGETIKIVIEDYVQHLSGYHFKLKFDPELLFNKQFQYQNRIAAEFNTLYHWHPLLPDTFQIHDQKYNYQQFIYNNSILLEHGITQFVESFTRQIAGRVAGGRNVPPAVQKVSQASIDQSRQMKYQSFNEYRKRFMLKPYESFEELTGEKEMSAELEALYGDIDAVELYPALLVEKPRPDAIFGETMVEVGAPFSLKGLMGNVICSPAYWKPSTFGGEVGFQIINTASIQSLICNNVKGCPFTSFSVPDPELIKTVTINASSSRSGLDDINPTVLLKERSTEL
Summary of the method: (§1)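 Kit assay in 100 mM Tris-HCl pH 8.0. Enzyme, heme and inhibitor (DMSO stocks) are incubated 5 min at room temperature. ADPH is added, then arachidonic acid starts the reaction. After 2 min, fluorescence is read at ex 535/em 590 nm. Percent inhibition is taken versus the 100% activity well, background wells included. IC50 is derived from percentage inhibition, mean of three independent experiments.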

[2] = tested on: Mus musculus; assay: Anticonvulsant activity in Swiss albino mouse assessed as protection against subcutaneous pentylenetetrazole-induced seizures at 30 mg/kg, ip administered 4 hrs prior to PTZ challenge and measured after 30 mins; assay type: functional
Summary of the method: (§2)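 Male Swiss Albino mice (25–30 g), 6 per group, dosed i.p. with drugs in sterile saline, then challenged with PTZ 85 mg/kg s.c. (CD97), given at 10 ml/kg, 0.5 h or 4 h later. Each animal is observed singly for seizures. Protection is scored as protected/total animals.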

[3] = tested on: Rattus norvegicus; assay: Toxicity in Wistar rat assessed as monocyte level at 200 mg/kg, po for 14 days (reference value: 2.67 +/- 0.58%); assay type: organism-based; settings: in vivo, 336 h
[4] = tested on: Rattus norvegicus; assay: Toxicity in Wistar rat assessed as effect on total bilirubin level at 200 mg/kg, po for 14 days; assay type: organism-based; settings: in vivo, 336 h
Summary of the method: (§3)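 Normal Wistar rats are given 200 mg/kg orally for 14 days, with vehicle-treated controls. Serum liver markers (SGOT, SGPT, ALP, total protein, total bilirubin) and renal markers (urea, creatinine, uric acid) are then measured, mean ± S.D.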

[5] = tested on: Rattus norvegicus; assay: Cognitive enhancing effect in ip dosed PTZ-kindled rat assessed as decrease in ratio of second interaction trial to first interaction time by social recognition test (reference value: 0.928 +/- 0.234); assay type: functional
[6] = tested on: Rattus norvegicus; assay: Toxicity in Wistar rat assessed as hemoglobin level at 200 mg/kg, po for 14 days (reference value: 12.87 +/- 0.6 g/dl); assay type: organism-based; settings: in vivo, 336 h
[7] = tested on: Rattus norvegicus; assay: Toxicity in Wistar rat assessed as effect on potassium level at 200 mg/kg, po for 14 days; assay type: organism-based; settings: in vivo, 336 h
[8] = tested on: Rattus norvegicus; assay: Toxicity in Wistar rat assessed as neutrophil level at 200 mg/kg, po for 14 days (reference value: 17.33 +/- 3.21%); assay type: organism-based; settings: in vivo, 336 h
[9] = tested on: Rattus norvegicus; assay: Toxicity in Wistar rat assessed as effect on alkaline phosphatase level at 200 mg/kg, po for 14 days; assay type: organism-based; settings: in vivo, 336 h; summary of the method: as §3
[10] = tested on: Rattus norvegicus; assay: Toxicity in Wistar rat assessed as basophils level at 200 mg/kg, po for 14 days (reference value: 0 +/0%); assay type: organism-based; settings: in vivo, 336 h
[11] = tested on: Mus musculus; assay: Anticonvulsant activity in Swiss albino mouse assessed as protection against subcutaneous pentylenetetrazole-induced seizures at 300 mg/kg, ip administered 4 hrs prior to PTZ challenge and measured after 30 mins; assay type: functional; summary of the method: as §2
[12] = tested on: Mus musculus; assay: Anticonvulsant activity in Swiss albino mouse assessed as protection against subcutaneous pentylenetetrazole-induced seizures at 300 mg/kg, ip administered 0.5 hrs prior to PTZ challenge and measured after 30 mins; assay type: functional; summary of the method: as §2
[13] = target: T2, Prostaglandin G/H synthase 2 (Homo sapiens, UniProt P35354); assay: Inhibition of human recombinant COX2 using arachidonic acid as substrate preincubated for 5 mins followed by substrate addition and measured after 2 mins by ADPH probe-based fluorescence assay; summary of the method: as §1
T2 sequence (P35354 whole entry): T1 sequence (whole entry)

[14] = tested on: Mus musculus; assay: Anticonvulsant activity in Swiss albino mouse assessed as protection against subcutaneous pentylenetetrazole-induced seizures at 5 mg/kg, ip administered 2 hrs prior to PTZ challenge and measured after 30 mins; assay type: functional; settings: in the assay text read “30 mg/kg” for “5 mg/kg”
Summary of the method: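 Mice get a single i.p. dose, then PTZ 85 mg/kg s.c. at 0.5, 1, 2, 3, 4 or 6 h after dosing. Seizure protection is recorded at each interval as percentage of six Swiss Albino mice protected.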

[15] = tested on: Rattus norvegicus; assay: Toxicity in Wistar rat assessed as effect on chloride level at 200 mg/kg, po for 14 days; assay type: organism-based; settings: in vivo, 336 h

With `Cc1ccc(NC(=S)NNC(=O)Nc2ccc(S(C)(=O)=O)cc2)cc1` the inhibition [1] was 75%, the Activity [2] was 83% and the Activity [3] was 2.5%. The Activity [4] was “Non-Toxic”, the Ratio [5] was 0.561 and the Activity [6] was 14.15 g/dL. The Activity [7] was “Non-Toxic”, the Activity [8] was 21.5% and the Activity [9] was “Non-Toxic”. It also gave an Activity [10] of 0.5%, an Activity [11] of 83% and an Activity [12] of 83%. The IC50 [13] was 2.15 µM, the Activity [14] was 67% and the Activity [15] was “Non-Toxic”.

Source: ChEMBL document CHEMBL4152211, “Discovery of novel Methylsulfonyl phenyl derivatives as potent human Cyclooxygenase-2 inhibitors with effective anticonvulsant action: Design, synthesis, in-silico, in-vitro and in-vivo evaluation” (Eur J Med Chem, 2018)
